This is a sample that favours compounds with a hit; in the whole collection about 4.3% have one here.
FLuc inhib CS – inhibits firefly luciferase, flagging false hits in luciferase inhibition screens. ATPLite firefly luciferase biochemical luminescence, 10 min. inhibition, % at 10 µM. actives 1.5% (n = 200,000);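 active = inhibition above about 50% when tested at 10 µM, limit read from the data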
Target sequence (P08659 whole entry, looked up): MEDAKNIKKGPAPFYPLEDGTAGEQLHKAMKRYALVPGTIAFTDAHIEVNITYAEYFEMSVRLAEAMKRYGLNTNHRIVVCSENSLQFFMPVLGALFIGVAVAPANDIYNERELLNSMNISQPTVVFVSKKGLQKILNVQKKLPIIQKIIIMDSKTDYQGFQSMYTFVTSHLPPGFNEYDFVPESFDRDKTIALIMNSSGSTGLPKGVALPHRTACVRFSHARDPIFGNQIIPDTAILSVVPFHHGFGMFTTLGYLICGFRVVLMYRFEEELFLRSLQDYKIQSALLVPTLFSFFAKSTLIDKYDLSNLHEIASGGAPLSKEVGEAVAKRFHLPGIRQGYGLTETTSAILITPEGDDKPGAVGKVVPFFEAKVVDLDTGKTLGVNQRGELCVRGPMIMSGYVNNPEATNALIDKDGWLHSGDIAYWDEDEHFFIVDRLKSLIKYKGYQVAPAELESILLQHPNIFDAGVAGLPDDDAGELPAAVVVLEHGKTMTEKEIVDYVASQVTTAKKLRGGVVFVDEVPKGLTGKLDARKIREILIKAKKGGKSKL
APP 5'UTR act – APP 5'UTR luciferase reporter activation | SH-SY5Y APP 5'UTR luciferase reporter, luminescence; zero percent = DMSO vehicle wells | activation, % at 2 µM | actives 1% (n = 190,000);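 active = activation above a set limit, based on mean plus 3 SD of controls, cut at about 140% in these data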
sdo1 growth – sdo1-depleted yeast growth rescue; AID 817; actives 0.21% (n = 140,000); S. cerevisiae sdo1-depleted JHY4D growth rescue, OD600 30 h; stronger effect = higher value; pdr5 snq2 efflux-pump mutant strain; z-score at 10 µM;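 active = z-score above 3 at both the 24 hr and the 30 hr optical density reads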;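 note: z-score against mean and SD of all compound wells on the same plate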
FLuc act counter – firefly luciferase counter-screen for stimulation assays | P08659 | ATPlite luciferase biochemical, luminescence, 10 min; 0 = ATP-free wells, 1 = DMSO control | activation factor at 10 µM | 200,000 tested, under 10 active | AID 1027;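 active = luciferase activation factor, scaled between plate controls, of at least 2 with compound at 10 µM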
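System: luciferase plus luciferin reagent, cell-free; medium: PBS as buffer for the ATP substrate; dosing: test compounds dosed from 2 mM stocks in 100% DMSO; timing: 10 min post-reagent at room temperature; measured by: luminescence measurement of luciferase light output; evaluation: luciferase activation, seen as luminescence increase over controls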
STAT1 act – STAT1 signaling activation | NIH 3T3 STAT1-luciferase reporter, IFN-gamma, luminescence; 100% = IFN-gamma alone, no compound | activation (% of control), % at 5.5 µM | actives 2.6% (n = 200,000) | AID 932;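 active = activation above the screen-wide mean activation plus 3 SD, cut at about 130% in these data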;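 note: raw ratio to IFN-gamma control signal so 100% means no change and 0% no light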
NF-kB expr up – NF-kB expression increase, human neuronal cells; NF-kB reporter expression; stronger effect = higher value; fold change at 12.5 µM; actives 1.6% (n = 190,000); in the data active = fold change above about 3.3
The depositor's hits bear a star.

For O=C(N/N=C1\CCc2ccccc21)c1ccncc1 the results were FLuc inhib CS 13, APP 5'UTR act 55, sdo1 growth 0.96, FLuc act counter 0.9, STAT1 act 130* and NF-kB expr up 1.3.
Screening Cc1cc(NC(=O)CN2CCN(Cc3ccccc3)CC2)nc2c1c(=O)oc1ccccc12 returned FLuc inhib CS -2, APP 5'UTR act -5, FLuc act counter 1, STAT1 act 98 and NF-kB expr up 1.1.
`CCCc1ccc(-c2cc(C(=O)NC3=NCCS3)c3ccccc3n2)cc1` gave FLuc inhib CS 85*, APP 5'UTR act 104, sdo1 growth -1.5, FLuc act counter 0.2, STAT1 act 114 and NF-kB expr up 2.9.
`CC1(C)Cc2nc3sc4c(SCC(=O)NCc5ccccc5)ncnc4c3cc2CO1` gave FLuc inhib CS 20, APP 5'UTR act -67, sdo1 growth -0.4, FLuc act counter 0.8, STAT1 act 129* and NF-kB expr up 3.9*.
`C/C(CC(=O)NCc1ccco1)=N\NC(=O)COc1ccc(C)cc1` gave FLuc inhib CS -6, APP 5'UTR act -2, sdo1 growth 0.78, FLuc act counter 1.1, STAT1 act 101 and NF-kB expr up 1.1.
`Cc1ccc(C(=O)Nc2nnc(C)s2)o1` gave FLuc inhib CS -4, APP 5'UTR act -10, sdo1 growth 0.1, FLuc act counter 1, STAT1 act 107 and NF-kB expr up 1.2.
O=C(N/N=C/c1ccc[nH]1)c1ccccc1O was read as FLuc inhib CS 62*, APP 5'UTR act 40, FLuc act counter 0.4, STAT1 act 93 and NF-kB expr up 1.3.
Screening Cc1ccc(OC(=O)c2cc(=O)c3ccccc3o2)cc1 returned FLuc inhib CS 45, APP 5'UTR act 6, sdo1 growth 0.32, FLuc act counter 0.5, STAT1 act 105 and NF-kB expr up 1.1.
Screening O=C(CSCc1c(Cl)cccc1Cl)Nc1ccc2c(c1)OCCO2 returned FLuc inhib CS 4, APP 5'UTR act 20, sdo1 growth -1.8, FLuc act counter 1, STAT1 act 108 and NF-kB expr up 1.8.
For CCN(CC)c1ccc(C(=O)OCC(=O)Nc2sccc2C#N)cc1 the results were FLuc inhib CS 1, APP 5'UTR act 45, sdo1 growth -1, FLuc act counter 1, STAT1 act 123 and NF-kB expr up 2.1.
`CN(C)c1ccc(NC(=O)CCn2c(=S)oc3ccccc32)cc1` gave FLuc inhib CS 2, APP 5'UTR act 106, FLuc act counter 1, STAT1 act 134* and NF-kB expr up 1.2.
For O=C(CCNc1ccc(F)c(Cl)c1)c1ccco1 the results were FLuc inhib CS -2, APP 5'UTR act 13, sdo1 growth 0.24, FLuc act counter 1, STAT1 act 100 and NF-kB expr up 2.5.
Cc1ccc(O)c(-c2cc3ccccc3[nH]2)c1 was read as FLuc inhib CS 0, APP 5'UTR act 24, sdo1 growth -2.5, FLuc act counter 1, STAT1 act 101 and NF-kB expr up 1.8.
COc1cc(/C=N/N=C2/NC(=O)C(c3ccccc3)S2)ccc1O (stereo unspecified) was read as FLuc inhib CS -1, APP 5'UTR act -9, sdo1 growth 0.57, FLuc act counter 1, STAT1 act 95 and NF-kB expr up 1.1.
COc1ccc(NC(=O)c2cccc(OS(=O)(=O)N(C)C)c2)cc1 was read as FLuc inhib CS 54*, APP 5'UTR act 157*, FLuc act counter 0.5, STAT1 act 110 and NF-kB expr up 4.8*.
Screening Cc1cc(C)cc(C(=O)O/N=C(\N)c2ccc(Br)cc2)c1 returned FLuc inhib CS -1, APP 5'UTR act 5, sdo1 growth -0.97, FLuc act counter 1, STAT1 act 102 and NF-kB expr up 1.1.
`CCOC(=O)N1CCN(C(=O)c2ccc3c(c2)sc2nc(-c4ccc(OC)cc4)cn23)CC1` gave FLuc inhib CS 4, APP 5'UTR act 19, sdo1 growth -0.85, FLuc act counter 1, STAT1 act 112 and NF-kB expr up 0.66.
`C(=N\N1CCN(Cc2ccccc2)CC1)/c1ccc(-c2ccccc2)cc1` gave FLuc inhib CS -8, APP 5'UTR act 4, FLuc act counter 1.1, STAT1 act 104 and NF-kB expr up 0.94.
COc1cc(SC)ccc1C(=O)Nc1ccccc1 was read as FLuc inhib CS -3, APP 5'UTR act 58, sdo1 growth -0.66, FLuc act counter 1, STAT1 act 135* and NF-kB expr up 3.7*.
Screening CCNC(=O)O/N=C(\C)c1sc(-c2ccc(Cl)cc2)nc1C returned FLuc inhib CS 12, APP 5'UTR act 160*, sdo1 growth -1.7, FLuc act counter 0.9, STAT1 act 144* and NF-kB expr up 7.1*.
`N/C(=N\OC(=O)c1ccc(Cl)cc1)c1ccccn1` gave FLuc inhib CS 97*, APP 5'UTR act 185*, sdo1 growth -1.7, FLuc act counter 0, STAT1 act 97 and NF-kB expr up 3.5*.
`Cc1cccc(NC(=S)NNC(=O)c2csc3c2CCCC3)c1` gave FLuc inhib CS 57*, APP 5'UTR act 92, sdo1 growth 0.52, FLuc act counter 0.4, STAT1 act 115 and NF-kB expr up 1.9.
Screening CCc1nnc(NC(=O)c2c(C)nn(-c3ccccc3)c2Cl)s1 returned FLuc inhib CS -2, APP 5'UTR act 0, sdo1 growth -0.28, FLuc act counter 1, STAT1 act 103 and NF-kB expr up 1.3.
COc1ccccc1NC(=O)CCC(=O)Nc1nnc(C(F)(F)F)s1 was read as FLuc inhib CS -10, APP 5'UTR act 3, sdo1 growth 0.38, FLuc act counter 1.1, STAT1 act 95 and NF-kB expr up 1.6.
For N#C/C(=C\c1ccccn1)c1nc2ccccc2s1 the results were FLuc inhib CS 68*, APP 5'UTR act 3, FLuc act counter 0.3, STAT1 act 112 and NF-kB expr up 1.5.
COc1c(O)ccc(/C=C(\C#N)c2nc3ccccc3[nH]2)c1[N+](=O)[O-] was read as FLuc inhib CS 5, APP 5'UTR act 88, sdo1 growth 0.54, FLuc act counter 0.9, STAT1 act 134* and NF-kB expr up 1.1.
Screening CCC(C(=O)NC1CCCCC1)n1c(SCc2cccc(C)c2)nc2ccncc21 (stereo unspecified) returned FLuc inhib CS 68*, APP 5'UTR act 6, sdo1 growth -0.55, FLuc act counter 0.3, STAT1 act 106 and NF-kB expr up 0.97.
Screening O=C(CSc1nc2ccccc2s1)N1c2ccccc2Sc2ccccc21 returned FLuc inhib CS -6, APP 5'UTR act 2, sdo1 growth -0.26, FLuc act counter 1.1, STAT1 act 98 and NF-kB expr up 3.1.
Screening CCCCc1ncc(CN2CCN(Cc3ccc(C)cc3)C(CCO)C2)[nH]1 (stereo unspecified) returned FLuc inhib CS -2, APP 5'UTR act 13, FLuc act counter 1, STAT1 act 100 and NF-kB expr up 0.93.

Screening results deposited in PubChem by several laboratories.
